What was measured:
[1] = target: Adenosine receptors; A1 & A3 (Homo sapiens) (UniProt P30542+P0DMS8); test: Selectivity ratio (hA1/hA3); type: protein assay
[2] = target: Adenosine receptors; A2b & A3 (Homo sapiens) (UniProt P29275+P0DMS8); test: Selectivity ratio (h2B/hA3); type: protein assay
Adenosine receptor A3 [3] = target: T1, Adenosine receptor A3 (Homo sapiens, UniProt P0DMS8); test: Displacement of [3H]MRE3008-F20 from human Adenosine A3 receptor expressed in HEK cells; range 0.23-0.36; type: cell-based, HEK293
T1 sequence (P0DMS8 whole entry): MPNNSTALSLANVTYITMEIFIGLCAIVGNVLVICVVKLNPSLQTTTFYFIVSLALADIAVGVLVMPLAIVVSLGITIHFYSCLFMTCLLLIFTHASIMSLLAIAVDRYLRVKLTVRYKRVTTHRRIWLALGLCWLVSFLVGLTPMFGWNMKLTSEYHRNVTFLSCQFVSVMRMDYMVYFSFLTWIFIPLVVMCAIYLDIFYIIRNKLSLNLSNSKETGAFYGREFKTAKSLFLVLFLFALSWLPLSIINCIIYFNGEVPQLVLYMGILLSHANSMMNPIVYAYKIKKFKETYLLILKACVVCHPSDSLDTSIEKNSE

Adenosine receptor A1 [4] = target: T2, Adenosine receptor A1 (Homo sapiens, UniProt P30542); test: Displacement of [3H]DPCPX from human Adenosine A1 receptor expressed in CHO cells; range 351-526; type: cell-based
T2 sequence (P30542 whole entry): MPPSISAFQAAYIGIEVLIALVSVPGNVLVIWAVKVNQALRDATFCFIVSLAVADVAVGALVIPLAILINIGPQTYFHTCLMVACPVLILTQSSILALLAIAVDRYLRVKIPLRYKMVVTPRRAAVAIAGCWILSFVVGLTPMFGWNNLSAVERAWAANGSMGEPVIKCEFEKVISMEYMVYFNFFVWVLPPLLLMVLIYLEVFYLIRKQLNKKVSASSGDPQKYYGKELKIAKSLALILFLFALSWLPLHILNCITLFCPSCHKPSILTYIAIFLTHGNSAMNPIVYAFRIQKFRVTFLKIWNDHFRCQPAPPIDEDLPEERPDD
Summary of the method: (§1)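 Competition binding on membranes of CHO cells stably expressing human A1 receptor, resuspended in 50 mM Tris HCl pH 7.4. Incubation 120 min at 25 °C with 1 nM [3H]DPCPX, 50 µg protein per assay and at least six to eight test concentrations. CHA defined nonspecific binding. Bound ligand separated on glass-fibre filters and counted; n = 3-6.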

Adenosine receptor A3 [5] = target: T1, Adenosine receptor A3; test: Inhibition of IB-MECA agonist-mediated cAMP production in membranes of CHO cells expressing human Adenosine A3 receptor; range 1.2-4.9; type: functional, cell-based
Summary of the method: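 Human A3-CHO membranes (in 50 mM Tris HCl, 10 mM MgCl2, 1 mM EDTA, pH 7.4) were preincubated for 10 min at 37 °C with 5 µM GTP, 0.5 mM Ro 20-1724 and 2.0 IU/mL adenosine deaminase. IB-MECA (100 nM) or antagonist was then added with 1 mM ATP and forskolin for 10 min. The reaction was stopped by 2 min boiling. cAMP was measured by [3H]cAMP competitive protein binding using beef adrenal binding protein, 150 min at 4 °C.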

Adenosine receptor A2b [6] = target: T3, Adenosine receptor A2b (Homo sapiens, UniProt P29275); test: Displacement of [3H]DPCPX from human Adenosine A2B receptor expressed in HEK293 cells; range 115-143; type: cell-based
T3 sequence (P29275 whole entry): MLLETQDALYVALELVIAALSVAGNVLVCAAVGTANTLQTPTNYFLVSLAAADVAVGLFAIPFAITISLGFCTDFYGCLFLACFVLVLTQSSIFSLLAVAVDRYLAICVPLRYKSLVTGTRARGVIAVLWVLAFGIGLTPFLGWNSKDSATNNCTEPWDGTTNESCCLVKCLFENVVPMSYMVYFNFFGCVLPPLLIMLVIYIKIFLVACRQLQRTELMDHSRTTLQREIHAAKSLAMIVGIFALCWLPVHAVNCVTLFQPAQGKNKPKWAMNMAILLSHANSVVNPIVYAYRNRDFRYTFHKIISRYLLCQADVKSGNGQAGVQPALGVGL
Summary of the method: (§2)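 Competition binding on membranes of HEK-293 cells carrying recombinant human A2B receptor. Incubation 60 min at 25 °C in 50 mM Tris HCl pH 7.4 with 10 mM MgCl2, 1 mM EDTA, 0.1 mM benzamidine and 2 IU/mL adenosine deaminase. Radioligand 40 nM [3H]DPCPX, at least six to eight test concentrations. NECA defined nonspecific binding. Bound ligand separated on glass-fibre filters and counted; n = 3-6.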

Adenosine receptor A2a [7] = target: T4, Adenosine receptor A2a (Homo sapiens, UniProt P29274); test: Displacement of [3H]SCH-58261 from human Adenosine A2A receptor expressed in HEK293 cells; range 162-200; type: cell-based
T4 sequence (P29274 whole entry): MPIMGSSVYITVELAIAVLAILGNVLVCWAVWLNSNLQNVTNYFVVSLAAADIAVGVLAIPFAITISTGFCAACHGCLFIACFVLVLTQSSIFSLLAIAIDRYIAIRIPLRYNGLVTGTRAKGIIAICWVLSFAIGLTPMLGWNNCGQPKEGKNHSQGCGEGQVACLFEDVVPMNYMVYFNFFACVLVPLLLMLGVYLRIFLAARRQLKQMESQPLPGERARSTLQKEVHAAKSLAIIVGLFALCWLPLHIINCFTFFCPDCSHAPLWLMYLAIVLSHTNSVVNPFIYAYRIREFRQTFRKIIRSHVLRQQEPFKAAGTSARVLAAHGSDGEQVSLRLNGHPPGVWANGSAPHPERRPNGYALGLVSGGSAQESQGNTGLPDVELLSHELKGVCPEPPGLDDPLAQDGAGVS

Adenosine receptor A3 [8] = target: T1, Adenosine receptor A3; test: Displacement of [3H]MRE3008-F20 from human Adenosine A3 receptor expressed in HEK cells; range 0.65-1.58; type: cell-based, HEK293
Adenosine receptor A2b [9] = target: T3, Adenosine receptor A2b; test: Displacement of [3H]-DPCPX from human Adenosine A2B receptor expressed in HEK293 cells; range 118-173; type: cell-based
Summary of the method: (§3)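 HEK-293 membranes expressing the human receptor were incubated 60 min at 25 °C. Six to eight test concentrations were used. Nonspecific binding was set with NECA. n = 3-6.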

Adenosine receptor A2a [10] = target: T4, Adenosine receptor A2a; test: Displacement of [3H]SCH-58261 from human Adenosine A2A receptor expressed in HEK293 cells; range 255-366; type: cell-based
Adenosine receptor A2b [11] = target: T3, Adenosine receptor A2b; test: Displacement of [3H]DPCPX from human Adenosine A2B receptor expressed in HEK293 cells; range 68-105; type: cell-based
Summary of the method: (§4)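 Membranes from HEK-293 cells with human recombinant A2B receptor. Incubation 60 min at 25 °C in 50 mM Tris HCl, 10 mM MgCl2, 1 mM EDTA, 0.1 mM benzamidine, pH 7.4, with 2 IU/mL adenosine deaminase and 40 nM [3H]DPCPX. At least six to eight test concentrations. Nonspecific binding defined with NECA. n = 3-6.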

Adenosine receptor A2a [12] = target: T4, Adenosine receptor A2a; test: Displacement of [3H]SCH-58261 from human Adenosine A2A receptor expressed in HEK293 cells; range 134-190; type: cell-based
Adenosine receptor A3 [13] = target: T1, Adenosine receptor A3; test: biochemical
Adenosine receptor A1 [14] = target: T2, Adenosine receptor A1; test: Displacement of [3H]DPCPX from human Adenosine A1 receptor expressed in CHO cells; range 330-486; type: cell-based
Adenosine receptor A2b [15] = target: T3, Adenosine receptor A2b; test: Displacement of [3H]DPCPX from human Adenosine A2B receptor expressed in HEK293 cells; range 187-265; type: cell-based; summary of the method: as §4
Adenosine receptor A3 [16] = target: T1, Adenosine receptor A3; test: Inhibition of IB-MECA agonist-mediated cAMP production in CHO cell membranes expressing human Adenosine A3 receptor; range 3.0-10.8; type: functional, cell-based
Adenosine receptor A1 [17] = target: T2, Adenosine receptor A1; test: Displacement of [3H]DPCPX from human Adenosine A1 receptor expressed in CHO cells; range 379-535; type: cell-based
Summary of the method: (§5)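 Human recombinant A1 receptor in CHO cell membranes, resuspended in 50 mM Tris HCl pH 7.4. Displacement run 120 min at 25 °C with 1 nM [3H]DPCPX, 50 µg protein per assay, and at least six to eight test concentrations. Nonspecific binding defined with CHA. Bound and free separated on glass-fiber filters; filter radioactivity counted. n = 3-6.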

Adenosine receptor A2a [18] = target: T4, Adenosine receptor A2a; test: Displacement of [3H]SCH-58261 from human Adenosine A2A receptor expressed in HEK293 cells; range 146-220; type: cell-based
Adenosine receptor A3 [19] = target: T1, Adenosine receptor A3; test: Displacement of [3H]MRE3008-F20 from human Adenosine A3 receptor expressed in HEK cells; range 0.59-0.83; type: cell-based, HEK293
Adenosine receptor A1 [20] = target: T2, Adenosine receptor A1; test: Displacement of [3H]DPCPX from human Adenosine A1 receptor expressed in CHO cells; range 264-463; type: cell-based; summary of the method: as §1
Adenosine receptor A2b [21] = target: T3, Adenosine receptor A2b; test: Displacement of [3H]DPCPX from human Adenosine A2B receptor expressed in HEK293 cells; range 105-170; type: cell-based; summary of the method: as §2
Adenosine receptor A3 [22] = target: T1, Adenosine receptor A3; test: Displacement of [3H]MRE3008-F20 from human Adenosine A3 receptor expressed in HEK cells; range 0.61-0.84; type: cell-based, HEK293
Adenosine receptor A2a [23] = target: T4, Adenosine receptor A2a; test: Displacement of [3H]SCH-58261 from human Adenosine A2A receptor expressed in HEK293 cells; range 25-40; type: cell-based
Adenosine receptor A3 [24] = target: T1, Adenosine receptor A3; test: Inhibition of IB-MECA agonist-mediated cAMP production in CHO cell membranes expressing human Adenosine A3 receptor; range 2.7-7.8; type: functional, cell-based
Adenosine receptor A2a [25] = target: T4, Adenosine receptor A2a; test: Displacement of [3H]SCH-58261 from human Adenosine A2A receptor expressed in HEK293 cells; range 93-130; type: cell-based
Adenosine receptor A1 [26] = target: T2, Adenosine receptor A1; test: Displacement of [3H]DPCPX from human Adenosine A1 receptor expressed in CHO cells; range 601-888; type: cell-based; summary of the method: as §5
Adenosine receptor A2b [27] = target: T3, Adenosine receptor A2b; test: Displacement of [3H]DPCPX from human Adenosine A2B receptor expressed in HEK293 cells; range 244-373; type: cell-based; summary of the method: as §3
Adenosine receptor A3 [28] = target: T1, Adenosine receptor A3; test: biochemical; remark: listed apart in the source

In the case of `Cn1cc2c(nc(NC(=O)Nc3ccc(Cl)cc3)n3nc(-c4ccco4)nc23)n1`, the Ratio [1] is reported as 1480, the Ratio [2] is reported as 441 and the Ki (Adenosine receptor A3 [3]) is reported as 0.29 nM. For the same molecule, the Ki (Adenosine receptor A1 [4]) was 430 nM, the IC50 (Adenosine receptor A3 [5]) was 2.4 nM and the Ki (Adenosine receptor A2b [6]) was 128 nM. For the same molecule, the Ki (Adenosine receptor A2a [7]) was 180 nM.

Work on `CCCn1cc2c(nc(NC(=O)Cc3ccccc3)n3nc(-c4ccco4)nc23)n1` yielded a Ratio [1] of 348, a Ki (Adenosine receptor A3 [8]) of 1.01 nM and a Ratio [2] of 142. The Ki (Adenosine receptor A2b [9]) was 143 nM and the Ki (Adenosine receptor A2a [10]) was 306 nM.

Molecule `CCn1cc2c(nc(NC(=O)Nc3ccc(Cl)cc3)n3nc(-c4ccco4)nc23)n1` has a Ratio [1] of 2000, a Ratio [2] of 425 and a Ki (Adenosine receptor A2b [11]) of 85 nM. The Ki (Adenosine receptor A2a [12]) was 160 nM, the Ki (Adenosine receptor A3 [13]) was 0.2 nM and the Ki (Adenosine receptor A1 [14]) was 400 nM.

`COc1ccccc1NC(=O)Nc1nc2nn(C)cc2c2nc(-c3ccco3)nn12` showed a Ratio [1] of 643, a Ratio [2] of 319 and a Ki (Adenosine receptor A2b [15]) of 223 nM. It also gave an IC50 (Adenosine receptor A3 [16]) of 5.6 nM, a Ki (Adenosine receptor A1 [17]) of 450 nM and a Ki (Adenosine receptor A2a [18]) of 180 nM. The Ki (Adenosine receptor A3 [19]) was 0.7 nM.

`CCCCn1cc2c(nc(NC(=O)Nc3ccc(C(F)(F)F)cc3)n3nc(-c4ccco4)nc23)n1` showed a Ratio [1] of 486, a Ratio [2] of 181 and a Ki (Adenosine receptor A1 [20]) of 350 nM. For the same molecule, the Ki (Adenosine receptor A2b [21]) was 130 nM, the Ki (Adenosine receptor A3 [22]) was 0.72 nM and the Ki (Adenosine receptor A2a [23]) was 31 nM.

`Cc1ccc(NC(=O)Nc2nc3nn(C)cc3c3nc(-c4ccco4)nn23)cc1` was tested, and the Ratio [1] was 2360, the Ratio [2] was 974 and the IC50 (Adenosine receptor A3 [24]) was 4.6 nM. The Ki (Adenosine receptor A2a [25]) was 110 nM, the Ki (Adenosine receptor A1 [26]) was 731 nM and the Ki (Adenosine receptor A2b [27]) was 302 nM. It also gave a Ki (Adenosine receptor A3 [28]) of 0.31 nM.

— ChEMBL document CHEMBL1136016, “Synthesis, biological activity, and molecular modeling investigation of new pyrazolo[4,3-e]-1,2,4-triazolo[1,5-c]pyrimidine derivatives as human A(3) adenosine receptor antagonists” (J Med Chem, 2002)
